Screens (PubChem BioAssay)
Statin myotox sup = suppressors of simvastatin-induced myotoxicity in C2C12 myotubes | AID 602340 | rescue of ATP level, % at 7.49 µM | 330,000 compounds, 0.78% hits | ATP luminescence, 48 h; scaled: DMSO 0, geranylgeraniol control 100;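 active = mean ATP rescue above about 67%, or every replicate alone reaching that limit, limit read from the data, passing the limit was not always enough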;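 also: myotubes were challenged with 10 µM simvastatin during compound exposure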
SR-BI DiI-HDL act = enhances SR-BI lipid uptake from DiI-HDL | 320,000 compounds, 0.096% hits | CHO ldlA[mSR-BI] cells, DiI-HDL uptake fluorescence, 3 h; 100 = double the neutral-control signal | activation, % at 12.5 µM | AID 504775;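 active = mean replicate activation of at least 60% and every replicate at or above 60%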;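 also: 0% = median plate neutral-control signal and 100% = twice that signal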
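system = CHO ldlA[mSR-BI] cells, LDL receptor-null, SR-BI overexpressing | medium = Ham's F12 with 0.5% BSA, HEPES 25 mM, pH 7.4 | probe or stimulus = DiI-HDL 10 µg/mL | compound dosing = single-point compound dose | incubation = compound exposure 3 h, 37 °C | technique = DiI fluorescence, bottom read | read-out = cell-associated DiI fluorescence as measure of HDL uptake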
Vif imaging = inhibitors of HIV Vif. inhibition, % at 7.49 µM. 340,000 compounds, 0.35% hits. HEK293T cells, Vif self-association by quenched fluorescence, imaging, 24 h. AID 602346; in the data active = inhibition above about 50%, passing the limit was not always enough
SR-BI HDL uptake = blocks mouse SR-BI lipid uptake from DiI-HDL; inhibition, % at 12.5 µM; Q61009; 320,000 compounds, 0.96% hits; ldlA[mSR-BI] CHO cells, DiI-HDL uptake fluorescence, 3 h; AID 488896;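 active = mean replicate inhibition of at least 70% and a set share of replicates each scoring 70 or more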;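 also: 0% = median of neutral control wells and 100% = median of positive control wells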
Target sequence (Q61009 whole entry, looked up): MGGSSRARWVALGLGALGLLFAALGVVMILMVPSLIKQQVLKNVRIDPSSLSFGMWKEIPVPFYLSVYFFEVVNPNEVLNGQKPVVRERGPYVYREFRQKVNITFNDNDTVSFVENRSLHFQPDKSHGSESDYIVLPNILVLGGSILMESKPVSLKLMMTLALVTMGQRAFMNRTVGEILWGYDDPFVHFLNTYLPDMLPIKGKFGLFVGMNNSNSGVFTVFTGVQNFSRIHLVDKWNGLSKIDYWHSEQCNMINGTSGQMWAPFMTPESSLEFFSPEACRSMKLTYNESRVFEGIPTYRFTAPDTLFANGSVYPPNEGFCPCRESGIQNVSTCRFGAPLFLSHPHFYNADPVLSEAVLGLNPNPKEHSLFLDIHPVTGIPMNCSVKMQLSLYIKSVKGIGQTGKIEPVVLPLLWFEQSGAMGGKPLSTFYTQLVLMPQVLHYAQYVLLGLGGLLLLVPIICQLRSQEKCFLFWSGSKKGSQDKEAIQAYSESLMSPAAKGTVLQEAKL
* marks the source's active call; other numbers are inactive results; u = inconclusive; x = no result shown. Most compounds without a hit are left out; they make up all but 1.7% or so of the library.

SMILES | Statin myotox sup | SR-BI DiI-HDL act | Vif imaging | SR-BI HDL uptake
O=C(c1ccc(Br)cc1)c1cc([N+](=O)[O-])ccc1N1CCCCC1 | -33.8 | -87.8 | 62.8* | 87.8*
Cc1cccc(/C=N/NC(=O)c2cccc([N+](=O)[O-])c2)n1 | x | -17.5 | 1.3 | 17.5
COc1cccc(-c2csc(NC(=O)Nc3ccccc3)n2)c1 | -71.5 | -77.3 | -26.1 | 77.3*
CC(C)(C)NC(=O)CN(C(=O)Cn1nnc(-c2ccccc2F)n1)c1cccc2c1CCCC2 | 153.4* | -26.8 | -16.7 | 26.8
CCCC(=O)N(Cc1cc2cc(C)ccc2[nH]c1=O)c1ccccc1OC | 76.1* | 2.3 | -13.3 | -2.3
CNC[C@@H]1Oc2ccc(NC(=O)Nc3ccc(F)cc3)cc2CC(=O)N([C@H](C)CO)C[C@@H]1C | 2.2 | x | x | x
CC(=O)c1c(C)[nH]c(C(=O)CSc2nnc(-c3cccs3)n2Cc2ccccc2)c1C | x | -46.7 | -6.6 | 46.7
Cc1cc(SCC(=O)Nc2cccc(S(=O)(=O)N3CCOCC3)c2)nc2ccccc12 | x | -78.8 | -0.4 | 78.8*
CN1[C@@H]2Cn3c(ccc(-c4ccc(F)cc4)c3=O)[C@H]1[C@@H](C(=O)N1CCCCC1)[C@@H]2CO | -22.6 | x | x | x
Cc1nc2ccccc2c(=O)n1/N=C/c1ccc2ccccc2c1O | x | -89.8 | -12.0 | 89.8*
Cc1ccc(C2/C(=C(/O)c3cnn(-c4ccccc4)c3C)C(=O)C(=O)N2CCN2CCOCC2)o1 (configuration not stated) | 125.7* | 13.5 | 4.9 | -13.5
COc1ccc(C(=O)c2sc(Nc3ccccc3)c(C(=O)Nc3ccc(OC)c(OC)c3)c2N)cc1 | 6.6 | x | x | x
CN1C(=O)c2cc(NC(=O)c3cccc(F)c3)ccc2OC[C@H]2O[C@H](CC(=O)Nc3ccccc3)CC[C@H]21 | 10.3 | x | x | x
C[C@H]1CN([C@@H](C)CO)C(=O)Cc2cc(NC(=O)Cc3cn(C)c4ccccc34)ccc2O[C@@H]1CN(C)Cc1ccc(Cl)c(Cl)c1 | 142.3* | x | x | x
C[C@H]1CN([C@@H](C)CO)C(=O)c2cc(NS(=O)(=O)c3ccc(F)cc3)ccc2O[C@@H]1CN(C)S(=O)(=O)c1cccs1 | 81.1* | x | x | x
O=C1c2ccccc2NC(c2cccc(F)c2)N1Cc1ccco1 (configuration not stated) | 114.5* | -11.8 | -1.9 | 11.8
CCC(=O)N1[C@@H](CO)[C@H](c2ccc(-c3ccccc3)cc2)[C@@H]1CNC(=O)COC | 7.5 | x | x | x
O=C(NCc1ccccc1)c1cccc(COc2ccc3c(c2)CCC3)c1 | x | 10.5 | -2.9 | -10.5
COc1ccc(C(=O)CSC2=C(C#N)C3(CCCCC3)C(C#N)=C(N)N2)cc1 | -25.4 | -71.9 | -8.7 | 71.9*
O=C(NCC[C@H]1CC[C@@H](NC(=O)c2cnccn2)[C@@H](CO)O1)Nc1ccc(F)cc1 | -9.1 | x | x | x
CO[C@@H]1CN(C)C(=O)c2cc(NC(=O)C3CCCCC3)ccc2OC[C@@H](C)N(Cc2nccs2)C[C@H]1C | 4.7 | x | x | x
C[C@@H]1CN([C@H](C)CO)C(=O)Cc2cc(NC(=O)Cc3cn(C)c4ccccc34)ccc2O[C@H]1CN(C)S(=O)(=O)c1ccc(F)cc1 | -12.6 | x | x | x
CC1(Cc2ccccc2OC(F)(F)F)C(=O)Nc2ccc(S(=O)(=O)NC3CCCCC3)cc21 (configuration not stated) | 132.1* | x | -3.2 | x
COc1ccc(OC)c(NC(=O)c2cc(-c3cc(C)cc(C)c3O)n[nH]2)c1 | -20.5 | -77.4 | -4.9 | 77.4*
Cc1ccc(N(CC(=O)NCc2ccc3c(c2)OCO3)C(=O)c2csnn2)cc1 | -37.2 | x | 10.3 | x
SMILES | Statin myotox sup | SR-BI DiI-HDL act | Vif imaging | SR-BI HDL uptake
Cc1ccc(-c2ccc(S(=O)(=O)NCC3CCCO3)cc2)cc1 (configuration not stated) | x | 3.3 | 6.6 | -3.3
COc1ccccc1N(CC(=O)N/N=C/c1ccc(OCC(=O)NCc2ccco2)cc1)S(=O)(=O)c1ccc(C)cc1 | -24.8 | -32.2 | 8.2 | 32.2
CCSc1sccc1C1C(C#N)=C(N)N(c2cccnc2)C2=C1C(=O)CC(C)(C)C2 (configuration not stated) | 77.5* | 6.0 | -2.5 | -6.0
CCC(=O)Nc1ccc(NC(=S)NC(=O)/C=C/c2ccco2)cc1 | -5.3 | -89.1 | u | 89.1*
Cc1sc(NC(=S)NC(=O)CCc2ccccc2)c(C(N)=O)c1C | -16.6 | 14.1 | 125.1* | -14.1
Cc1ccc(Nc2nc(N)nc(CN3CCCCCC3)n2)cc1 | 1.4 | 4.0 | 16.4 | -4.0
COc1ccc(-c2cc(C(=O)OCC(=O)NC3CC3)c3ccccc3n2)cc1OC | 3.8 | -72.4 | 15.8 | 72.4*
CC1CSc2nc3sc4c(c3c(=O)n21)CCCC4 (configuration not stated) | 140.9* | -9.6 | 1.8 | 9.6
COc1ccc(C(=O)N/N=C(\C)CC(=O)Nc2ccc(N(C)C)cc2)c(OC)c1 | -9.9 | -48.9 | -2.2 | 48.9
CCOc1ccccc1Nc1ncnc2ccc(Br)cc12 | x | 4.7 | -6.7 | -4.7
COc1ccccc1Nc1nc(-c2sc(NC(=O)c3ccco3)nc2C)cs1 | -18.2 | -85.1 | -2.2 | 85.1*
Cc1nnc(-c2ccccc2)c(=O)n1/N=C/c1c(O)ccc2ccccc12 | 84.1* | -120.3 | 35.4 | 120.3*
